Source: ChEMBL document CHEMBL2086326, “Biological activity evaluation and structure-activity relationships analysis of ferulic acid and caffeic acid derivatives for anticancer” (Bioorg Med Chem Lett, 2012)

Columns and labels:
Format in all cases: functional, cell-based
A549 = assay: Cytotoxicity against human A549 cells after 72 hrs by alamar blue assay; conditions: A549, 72 h
Method in brief: (§1)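 Cells seeded at 800–1000 per well (20–25 cells/µL) and left overnight to attach. Compounds were diluted serially from 10 mM DMSO stocks and tested at 8 final concentrations, 50 to 0.39 µM, in triplicate for 72 h. Vehicle control was 0.5% DMSO. Alamar blue was added to 10% final and fluorescence read after 4 h (ex 530, em 560 nm). Viability was expressed as percent of vehicle, and IC50 taken as 50% kill versus control.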

NCI-H157 = assay: Cytotoxicity against human NCI-H157 cells after 72 hrs by alamar blue assay; conditions: NCI-H157, 72 h; method in brief: as §1
NCI-H460 = assay: Cytotoxicity against human H460 cells after 72 hrs by alamar blue assay; conditions: NCI-H460, 72 h; method in brief: as §1
NCI-H1792 = assay: Cytotoxicity against human NCI-H1792 cells after 72 hrs by alamar blue assay; conditions: NCI-H1792, 72 h; method in brief: as §1
[1] = Cytotoxicity against human H266 cells after 72 hrs by alamar blue assay; conditions: H266, 72 h; method in brief: as §1
HOP-62 = assay: Cytotoxicity against human HOP62 cells after 72 hrs by alamar blue assay; conditions: HOP-62, 72 h; method in brief: as §1
NCI-H1299 = assay: Cytotoxicity against human NCI-H1299 cells after 72 hrs by alamar blue assay; conditions: NCI-H1299, 72 h; method in brief: as §1
[2] = Cytotoxicity against human 292G cells after 72 hrs by alamar blue assay; method in brief: as §1
Calu-1 = assay: Cytotoxicity against human Calu1 cells after 72 hrs by alamar blue assay; conditions: Calu-1, 72 h; method in brief: as §1
LOX IMVI = assay: Cytotoxicity against human LOXIMVI cells after 72 hrs by alamar blue assay; method in brief: as §1
M14 = assay: Cytotoxicity against human M14 cells after 72 hrs by alamar blue assay; conditions: M14, 72 h; method in brief: as §1
HeLa = assay: Cytotoxicity against human HeLa cells after 72 hrs by alamar blue assay; method in brief: as §1
[3] = Cytotoxicity against human M4E cells after 72 hrs by alamar blue assay; method in brief: as §1
[4] = Cytotoxicity against human SKBR cells after 72 hrs by alamar blue assay; method in brief: as §1

COc1cc(/C=C/C(=O)OCCOCCOc2no[n+]([O-])c2S(=O)(=O)c2ccccc2)ccc1O
IC50 (A549): 0.41 µM | IC50 (NCI-H157): 0.44 µM | IC50 (NCI-H460): 0.43 µM | IC50 (NCI-H1792): 1.07 µM | IC50 [1]: 0.42 µM | IC50 (HOP-62): 0.48 µM | IC50 (NCI-H1299): 0.49 µM | IC50 [2]: 2.88 µM | IC50 (Calu-1): 0.45 µM | IC50 (LOX IMVI): 0.42 µM | IC50 (M14): 0.41 µM | IC50 (HeLa): 0.43 µM | IC50 [3]: 1.12 µM | IC50 [4]: 0.41 µM

COc1cc(/C=C/C(=O)OC(C)CCOc2no[n+]([O-])c2S(=O)(=O)c2ccccc2)ccc1O (stereo unspecified)
IC50 (A549): 0.42 µM | IC50 (NCI-H157): 0.41 µM | IC50 (NCI-H460): 0.42 µM | IC50 (NCI-H1792): 0.4 µM | IC50 [1]: 0.43 µM | IC50 (HOP-62): 0.42 µM | IC50 (NCI-H1299): 0.41 µM | IC50 [2]: 1.77 µM | IC50 (Calu-1): 0.45 µM | IC50 (LOX IMVI): 0.41 µM | IC50 (M14): 0.41 µM | IC50 (HeLa): 0.4 µM | IC50 [3]: 1.18 µM | IC50 [4]: 0.4 µM

O=C(/C=C/c1ccc(OCCCCCO[N+](=O)[O-])c(O)c1)OCCCCCO[N+](=O)[O-]
IC50 (A549): 0.45 µM | IC50 (NCI-H157): > 50 µM | IC50 (NCI-H460): > 50 µM | IC50 (NCI-H1792): > 50 µM | IC50 [1]: > 50 µM | IC50 (HOP-62): > 50 µM | IC50 (NCI-H1299): > 50 µM | IC50 [2]: > 50 µM | IC50 (Calu-1): > 50 µM | IC50 (LOX IMVI): 7.23 µM | IC50 (M14): > 50 µM | IC50 (HeLa): 5.73 µM | IC50 [3]: > 50 µM | IC50 [4]: 2.71 µM

CC(C)CCOC(=O)/C=C/c1ccc(O)c(O)c1
IC50 (A549): 8.76 µM | IC50 (NCI-H157): 8.25 µM | IC50 (NCI-H460): 16.5 µM | IC50 (NCI-H1792): 31.9 µM | IC50 [1]: 33.8 µM | IC50 (HOP-62): 15.7 µM | IC50 (NCI-H1299): 17.9 µM | IC50 [2]: 27.6 µM | IC50 (Calu-1): 20.2 µM | IC50 (LOX IMVI): 8.03 µM | IC50 (M14): 30.6 µM | IC50 (HeLa): 9.39 µM | IC50 [3]: 29.1 µM | IC50 [4]: 13.1 µM

O=C(/C=C/c1ccc(O)c(O)c1)OCCCCO[N+](=O)[O-]
IC50 (A549): 22.6 µM | IC50 (NCI-H157): 5.19 µM | IC50 (NCI-H460): 3.52 µM | IC50 (NCI-H1792): 15.4 µM | IC50 [1]: 23.3 µM | IC50 (HOP-62): 10 µM | IC50 (NCI-H1299): 3.14 µM | IC50 [2]: 16.7 µM | IC50 (Calu-1): 21.7 µM | IC50 (LOX IMVI): > 50 µM | IC50 (M14): 19.9 µM | IC50 (HeLa): 2.25 µM | IC50 [3]: 17.5 µM | IC50 [4]: 4.55 µM

O=C(/C=C/c1ccc(O)c(O)c1)OCc1c(-c2ccccc2)no[n+]1[O-]
IC50 (A549): 2.71 µM | IC50 (NCI-H157): > 50 µM | IC50 (NCI-H460): 2.54 µM | IC50 (NCI-H1792): 3.78 µM | IC50 [1]: 14.2 µM | IC50 (HOP-62): 6.12 µM | IC50 (NCI-H1299): > 50 µM | IC50 [2]: 9.17 µM | IC50 (Calu-1): 7.68 µM | IC50 (LOX IMVI): 13.3 µM | IC50 (M14): 12.5 µM | IC50 (HeLa): 1.23 µM | IC50 [3]: 12.9 µM | IC50 [4]: 0.7 µM

O=C(/C=C/c1ccc(OCCCO[N+](=O)[O-])c(O)c1)OCCCO[N+](=O)[O-]
IC50 (A549): 0.69 µM | IC50 (NCI-H157): 5.71 µM | IC50 (NCI-H460): 9.58 µM | IC50 (NCI-H1792): 6.61 µM | IC50 [1]: > 50 µM | IC50 (HOP-62): 10 µM | IC50 (NCI-H1299): > 50 µM | IC50 [2]: 4.98 µM | IC50 (Calu-1): 12.5 µM | IC50 (LOX IMVI): 6.94 µM | IC50 (M14): 8.96 µM | IC50 (HeLa): > 50 µM | IC50 [3]: 14.1 µM | IC50 [4]: 4.81 µM

CCCCOC(=O)/C=C/c1ccc(O)c(OC)c1
IC50 (A549): 8.23 µM | IC50 (NCI-H157): 9.03 µM | IC50 (NCI-H460): 19.4 µM | IC50 (NCI-H1792): 15 µM | IC50 [1]: 18.3 µM | IC50 (HOP-62): 14.9 µM | IC50 (NCI-H1299): 8.23 µM | IC50 [2]: 22.9 µM | IC50 (Calu-1): 17.2 µM | IC50 (LOX IMVI): 19.3 µM | IC50 (M14): 18.1 µM | IC50 (HeLa): 10.3 µM | IC50 [3]: 15 µM | IC50 [4]: 13.2 µM

COc1cc(/C=C/C(=O)Oc2ccc(OCc3c(-c4ccccc4)no[n+]3[O-])cc2)ccc1O
IC50 (A549): 3.39 µM | IC50 (NCI-H157): 43.1 µM | IC50 (NCI-H460): 15.8 µM | IC50 (NCI-H1792): 8.15 µM | IC50 [1]: > 50 µM | IC50 (HOP-62): 30.4 µM | IC50 (NCI-H1299): 28.5 µM | IC50 [2]: 31 µM | IC50 (Calu-1): 28.8 µM | IC50 (LOX IMVI): > 50 µM | IC50 (M14): > 50 µM | IC50 (HeLa): 12.1 µM | IC50 [3]: > 50 µM | IC50 [4]: 11 µM
